For 6 molecules, IC50 results are on record in ChEMBL document CHEMBL1148905, “Cytotoxic constituents of roots of Chaerophyllum hirsutum” (J Nat Prod, 2004).

Structures can show the parent of a compound that is named as a salt.

Holding throughout (assay type): functional, cell-based
Experiment [1] concerns HT-1080. Description: Cytotoxicity against human HT1080 cells after 72 hrs by MTT assay. The settings on record: HT-1080, 72 h. The method in brief:
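HT1080 cells grown in DMEM with 10% FBS, penicillin G and streptomycin. Exponentially growing cultures seeded at 5 × 10^4 cells/mL and left to adhere 18 h before drug addition. MTT viability read after 72 h. Growth as % of untreated controls, IC50 by linear regression. Mean ± SEM of three independent experiments. Doxorubicin hydrochloride as reference.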
In general terms: Formazan colour is commonly taken as a measure of viable cells.

Experiment [2] deals with LoVo. The experiment can be described thus: Cytotoxicity against human LoVo cells after 72 hrs by MTT assay. The method in brief:
(§1)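 Parental LoVo and the mdr-expressing (P-glycoprotein) LoVo/Doxo intestinal adenocarcinoma lines cultured in Ham's F12. Exponentially growing cells seeded at 5 × 10^4 cells/mL and allowed 18 h adherence before drug. MTT viability at 72 h. Growth as % of untreated controls, IC50 by linear regression. Mean ± SEM, three independent experiments. Doxorubicin hydrochloride as reference.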

Experiment [3] has as its system HL-60. The experiment can be described thus: Cytotoxicity against human HL60 cells after 72 hrs by MTT assay. The settings on record: HL-60, 72 h. The method in brief:
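HL-60 leukaemia cells in exponential growth, resuspended at 1 × 10^5 cells/mL in RPMI 1640 with 10% FBS, penicillin G and streptomycin. Drug exposure for 72 h, then viability by MTT. Growth at each concentration expressed as % of untreated controls. IC50 (50% growth inhibition) by linear regression. Mean ± SEM of three independent experiments. Doxorubicin hydrochloride as reference.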

The test system of experiment [4] is LoVo. Description: Cytotoxicity against human doxorubicin-resistant LoVo cells after 72 hrs by MTT assay. The method in brief:
as §1

The term IC50 denotes the point on the concentration scale where inhibition reaches its midpoint. In the case of `O=C1O[C@@H](c2ccc(O)cc2)[C@H](C(=O)O)/C1=C\c1ccc(O)cc1` (relative stereo), the IC50 in experiment [1] is 36 µM; in experiment [2] it was 13.9 µM; in experiment [3], 11.3 µM; in experiment [4], greater than 40 µM.

Take `COc1cc2ccc(=O)oc2cc1O` [SCOPOLETIN]: the IC50 in experiment [1] turned out to be 12.5 µM; in experiment [2], 7.3 µM; in experiment [3] it was 9.5 µM; in experiment [4] it was 18.5 µM.

For `COc1cccc2c1C(=O)c1c(O)c3c(c(O)c1C2=O)C[C@@](O)(C(=O)CO)C[C@@H]3O[C@H]1C[C@H](N)[C@H](O)[C@H](C)O1` [DOXORUBICIN HYDROCHLORIDE], the IC50 in experiment [1] is 0.012 µM; in experiment [2], 0.2 µM; in experiment [3], 0.01 µM; in experiment [4], 13.2 µM.

With `O=C(O)/C(=C/c1ccc(O)cc1)[C@@H](C(=O)O)C(=O)c1ccc(O)cc1`, the IC50 in experiment [1] is 30.6 µM; in experiment [2], 16.4 µM; in experiment [3] it was 11.5 µM; in experiment [4], 19.6 µM.

For the molecule `C=C[C@@H](O)C#CC#C[C@@H](O)/C=C\CCCCCCC` [FALCARINDIOL], the IC50 in experiment [1] was 13 µM; in experiment [2], 4.3 µM; in experiment [3], 8.9 µM; in experiment [4], greater than 40 µM.

Turning to `COC(=O)/C=C/c1ccc(O)c(O)c1` [METHYLCAFFEATE], the IC50 in experiment [1] is 11.1 µM; in experiment [2] it was 5.8 µM; in experiment [3], 7.5 µM; in experiment [4] it was greater than 40 µM.
